# KCNK9 block = inhibitors of human KCNK9 two-pore domain potassium channel; 310,000 compounds, 1.2% hits; B-score at 10 µM; HEK293 KCNK9, FluxOR thallium flux fluorescence; active compounds read low; Q9NPC2;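 active = ratio B-score over 3 SD below the library mean, with starting fluorescence within 5 SD of its mean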;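 note: negative B-score means less thallium flux so channel inhibition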
# Target sequence (Q9NPC2 whole entry, looked up, the tested form may be a part): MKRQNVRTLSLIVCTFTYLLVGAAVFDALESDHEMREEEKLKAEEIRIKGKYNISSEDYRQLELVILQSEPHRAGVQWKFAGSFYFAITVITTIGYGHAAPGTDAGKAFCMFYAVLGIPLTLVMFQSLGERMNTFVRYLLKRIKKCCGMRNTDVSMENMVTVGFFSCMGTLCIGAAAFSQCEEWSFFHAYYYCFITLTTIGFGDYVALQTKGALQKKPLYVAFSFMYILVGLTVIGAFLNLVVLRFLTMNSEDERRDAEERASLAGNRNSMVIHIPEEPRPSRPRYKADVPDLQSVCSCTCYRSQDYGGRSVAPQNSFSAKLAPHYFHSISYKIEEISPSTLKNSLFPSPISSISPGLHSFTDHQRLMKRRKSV
# KCNQ1 act = potentiates or activates the human KCNQ1 potassium channel; CHO-K1 KCNQ1, thallium flux FluxOR fluorescence; active compounds read high; B-score at 10 µM; P51787; 310,000 compounds, 0.35% hits;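 active = fluorescence ratio B-score, a plate-corrected score, at least three library SD, with initial intensity B-score within 5 SD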
#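 assay system = CHO-K1 cells stably expressing KCNQ1 | medium = assay buffer, equal DMSO in all wells | timing = 37 °C overnight plating, 90-min dark dye load, 20-min compound pretreatment | measured by = kinetic FluxOR thallium fluorescence, 10-s 1-Hz baseline, 110-s post-stimulus read | measure = fluorescence change relative to baseline, converted to B score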
# KCNQ1 block = blocks the human KCNQ1 potassium channel | AID 2642 | 310,000 compounds, 1.3% hits | CHO-K1 KCNQ1, FluxOR thallium flux fluorescence; active compounds read high | B-score at 10 µM;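 active = compounds whose thallium flux B-score, printed positive for inhibition, exceeds three library SD while starting fluorescence stays within three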;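 note: channel opened by potassium depolarization with thallium stimulus after 20 min compound exposure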
# Kir21 inh = blocks the mouse Kir2.1 inward-rectifier potassium channel; P35561; HEK293-Kir2.1, FluxOR thallium flux fluorescence; active compounds read low; B-score at 10 µM; 310,000 compounds, 0.85% hits;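 active = fluorescence ratio B-score at or below minus 3 SD of library scores, with starting-brightness B-score within 2 SD, cut at about -4.2 in these data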;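 note: channel flux triggered by added potassium and thallium sulfate stimulus; B-score of peak minus minimum fluorescence over baseline after thallium stimulus; more negative B-score means stronger Kir2.1 block with less thallium influx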
# hERG protect = hERG (human) protection from proarrhythmic block; Q12809; CHO-hERG, FluxOR thallium flux, dofetilide IC70 present; activation (rescue from dofetilide block), less the hit threshold, % at 10 µM; 310,000 compounds, 0.51% hits;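 active = activation above the mean of controls blocked by dofetilide plus 5 SD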;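 note: thallium influx through hERG after potassium depolarization seen as dye fluorescence rise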
# KCNK3 inh = human KCNK3 channel inhibition, primary screen; O14649; CHO-KCNK3 thallium flux, FluxOR fluorescence; active compounds read low; B-score at 10 µM; 340,000 compounds, 0.84% hits; AID 602410;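 active = B-score under library mean minus 4 SD, starting fluorescence ratio at most library mean plus 5 SD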;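 note: more negative B-score means stronger inhibition of thallium flux through KCNK3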
# KCNK9 inh conf = human KCNK9 inhibitor confirmation. shares compounds with KCNK9 block. HEK293 KCNK9 cells, FluxOR thallium flux fluorescence. inhibition, % at 10 µM. 4,900 compounds, 43% hits;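 active = thallium signal inhibited by more than 5 SD of the compound-free buffer control wells, on both duplicate plates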;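 note: 0% = assay buffer control wells without compound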
# Kir2-1 spec = mouse Kir2.1 off-target activity of KCNK9 modulators. Kir2.1 cells, FluxOR thallium flux fluorescence. 4,900 compounds, 4% hits. shares compounds with KCNK9 block. inhibition, % at 10 µM;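 active = thallium signal drop more than 5 SD beyond the mean of the no-compound control wells, seen in both duplicate plates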;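 note: signal is fluorescence rise after thallium addition divided by baseline fluorescence; plate controls were assay buffer only for no effect and full block by chlorpromazine control for full effect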
# HEK293 Tl ctr = non-induced cell nonspecific activity of KCNK9 modulators; shares compounds with KCNK9 block; non-induced KCNK9-HEK293, FluxOR thallium flux; inhibition, % at 10 µM; 4,900 compounds, 40% hits; AID 492997;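 active = thallium signal drop beyond 5 SD of the untreated control mean, on both duplicate plates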;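 note: plate controls were buffer only IC0 wells for no effect and SID17386958 at its maximal inhibitory level for full effect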
# Active calls of the source: *; i = inactive; x = no result shown. Compounds with a hit are over-represented: about 3.7% of the library has one in this group of screens.
SMILES,KCNK9 block,KCNQ1 act,KCNQ1 block,Kir21 inh,hERG protect,KCNK3 inh,KCNK9 inh conf,Kir2-1 spec,HEK293 Tl ctr
O=C(Nc1ccc(F)cc1)Nc1ccccc1NS(=O)(=O)c1cccs1,i,i,i,-0.1,-10.9,i,x,x,x
Oc1cccc(C(Nc2nccs2)c2ccc3cccnc3c2O)c1 (stereo not drawn),i,i,i,-0.56,-16.9,i,i,i,i
O=C1CCC(/C=C/c2ccccc2)=NN1Cc1ccc(Cl)c(Cl)c1,i,i,i,0.47,-4.8,i,i,i,i
CC1=C(C(=O)OC(C)C)C(c2cccc(F)c2)N2C(=O)C(C)SC2=N1 (stereo not drawn),-12.6*,i,i,-0.61,-14.3,i,55.5%*,i,54.5%*
COc1ccc(/C=C/C(=O)N2CCCc3ccccc32)c(OC)c1,i,i,i,2.11,-10.8,i,x,x,x
Cc1ccc(NC(=O)c2cccc3c2C(=O)N(C2CCCCC2)C3)c(Cl)c1,-18*,i,i,-0.63,-7.7,i,55.5%*,i,43.5%*
CCN1C(=O)/C(=C\c2ccncc2)SC1=Nc1ccc(C)c(C)c1,i,i,i,-0.17,-10.7,i,i,i,i
CCOc1ccc(CCNC(=O)CSc2ncn[nH]2)cc1OCC,i,i,i,-0.93,-9.9,i,x,x,x
O=C(NCc1cccnc1)c1ccc(COc2ccccc2Br)o1,i,i,i,-0.83,-9.0,i,x,x,x
c1ccc2scnc2c1,x,x,x,x,x,i,x,x,x
Cc1ccc(N(Cc2cc3cccc(C)c3[nH]c2=O)S(=O)(=O)c2ccccc2)c(C)c1,i,i,i,0.34,-12.6,i,i,i,i
CC(C)(CNC(=O)Cc1ccc(NS(=O)(=O)c2cccc(C(F)(F)F)c2)cc1)N1CCOCC1,i,i,i,1.41,-9.5,i,x,x,x
CCOC(=O)C1=C(C)NC(=O)NC1/C=C/c1ccccc1OC (stereo not drawn),i,i,i,0.83,2.7,i,x,x,x
Cc1ccccc1C1CCCN(Cc2nc(CC3CC3)no2)C1 (stereo not drawn),i,i,i,0.06,-17.9,i,i,i,i
CCN(CC(=O)Nc1ccc(OC)cc1)C(=O)c1ccc2c(c1)NC(=O)CS2,x,x,x,x,x,i,x,x,x
O=C(Nc1ccc(Cl)cn1)c1cccc2c(Br)cccc12,-16.6*,i,i,-0.56,-6.9,i,71.0%*,i,42.0%*
COc1ccc(-c2cc(C)nc3c(-c4ccccc4)cnn23)cc1,-9.51*,i,i,-1.05,-19.7,i,57.5%*,i,51.0%*
COc1cccc(/C=C(/C(=O)OCC(=O)NC2CCCC(C)C2C)c2ccccc2)c1 (stereo not drawn),-9.29*,i,10*,-0.16,-29.8,i,43.0%*,i,43.5%*
CSc1ccccc1NC(=O)N1CCCC(C(=O)c2ccc3c(c2)OCO3)C1 (stereo not drawn),i,i,i,-0.74,-10.8,i,i,i,i
O=c1c2[nH]cnc2n(-c2cccc(Br)c2)c(=O)n1Cc1ccccc1,i,i,i,2.32,-5.2,i,x,x,x
CC(=O)N1CCN(c2ccc(NC(=O)c3cccc([N+](=O)[O-])c3)cc2)CC1,i,i,i,0.22,-5.9,i,x,x,x
Nc1ncnc2c1ncn2[C@@H]1O[C@H](CNC(=O)[C@@H](N)COCc2ccccc2)[C@@H](O)[C@H]1O,x,x,x,x,x,i,x,x,x
O=C(N[C@@H](Cc1ccc(Br)cc1)C(=O)O)OCC1c2ccccc2-c2ccccc21,i,i,i,-0.01,-5.5,i,i,i,i
CCOc1ccccc1OCC(=O)OC(C)C(=O)Nc1ncc(Cl)cc1Cl (stereo not drawn),x,x,x,x,x,i,x,x,x
C=C(C)C1CC=C(C)/C(=N/NC(=O)c2ccoc2C)C1 (stereo not drawn),i,i,i,0.87,-3.1,i,x,x,x
SMILES,KCNK9 block,KCNQ1 act,KCNQ1 block,Kir21 inh,hERG protect,KCNK3 inh,KCNK9 inh conf,Kir2-1 spec,HEK293 Tl ctr
O=C(c1ccc(Cl)c(S(=O)(=O)N2CCCCCC2)c1)N1CCCC(C(F)(F)F)C1 (stereo not drawn),i,i,i,1.44,-8.9,i,i,i,i
Cc1c(N=NC2=C(O)CC(C)(C)CC2=O)cc2c(c1[N+](=O)[O-])C(C)(C)CC2(C)C,i,i,6*,0.67,-11.3,i,i,i,i
COc1cccc(C(NC(C)=O)c2ccc3cccnc3c2O)c1 (stereo not drawn),i,i,i,2.97,0.5,i,x,x,x
O=C(Cn1cc(C(=O)C(F)(F)F)c2ccccc21)N1CCOCC1,i,i,i,1.82,-6.0,i,x,x,x
O=C(Nc1ncc(Cc2ccccc2)s1)c1cccs1,i,i,i,0.03,-6.9,i,x,x,x
O=C(COc1ccc(Cl)cc1Cl)NCC1(N2CCOCC2)CCCCC1,x,x,x,x,x,i,x,x,x
O=C(c1ccc2c(Cl)c3c(nc2c1)CCCC3)N1CCN(c2ccc(F)cc2)CC1,i,i,i,0.4,-8.0,i,i,i,i
Cc1cc(S(=O)(=O)N2CCCC(N(C)CCc3ccccn3)C2)c(C)cc1Cl (stereo not drawn),i,i,i,-4.18,-17.5,i,i,i,i
CC1CCN(Cc2c(C(=O)N/N=C/c3ccc(OC(C)C)cc3)nnn2-c2nonc2N)CC1,i,i,i,0.3,-15.4,i,i,i,i
Cc1cccc(OCCNC(=O)c2cccc(Oc3ccc(C(F)(F)F)cc3[N+](=O)[O-])c2)c1,i,i,i,0.3,-9.3,i,i,i,i
CC1CCCCC1NC(=O)COc1ccccc1C#N (stereo not drawn),x,x,x,x,x,i,x,x,x
Clc1ccc(-c2csc3ncnc(N4CCc5ccccc5C4)c23)cc1,-10.5*,i,i,-0.48,-14.3,i,45.0%*,i,40.5%*
COc1ccc2c(c1)-c1nc(NC(=O)c3ccco3)sc1CC2,-11.1*,i,i,0.71,-8.2,i,47.5%*,i,i

# Assay outcomes as filed in PubChem.
